According to ChEMBL document CHEMBL1122517, “2-Phenylindoles. Relationship between structure, estrogen receptor affinity, and mammary tumor inhibiting activity in the rat” (1984):

What was measured:
[1] = target: Estrogen receptor (Bos taurus) (UniProt Q9XSB5+P49884); assay: Relative binding affinity for the calf uterine estrogen receptor measured as the ratio of molar concentration of 17-beta-estradiol (E2) and inhibitor required to decrease the amount of bound [3H]E2 by 50%; type: protein assay
In short: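 Competitive binding in calf uterine cytosol with 5×10^-9 M [3H]estradiol, 18 h at 4 °C, Tris/EDTA buffer (0.01 M, pH 7.5). Unbound ligand was removed with dextran-coated charcoal (90 min, 4 °C) and supernatant radioactivity counted. Six competitor concentrations gave 10–90% bound. From semilog plots, RBA = ratio of molar concentrations of estradiol to compound giving 50% decrease in binding, ×100.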

[2] = target: T1, Estrogen receptor (Mus musculus) (UniProt O08537+P19785); assay: Percentage inhibition of uterotrophic activity at 25 ug dose; type: functional
T1 sequence (O08537 whole entry, looked up): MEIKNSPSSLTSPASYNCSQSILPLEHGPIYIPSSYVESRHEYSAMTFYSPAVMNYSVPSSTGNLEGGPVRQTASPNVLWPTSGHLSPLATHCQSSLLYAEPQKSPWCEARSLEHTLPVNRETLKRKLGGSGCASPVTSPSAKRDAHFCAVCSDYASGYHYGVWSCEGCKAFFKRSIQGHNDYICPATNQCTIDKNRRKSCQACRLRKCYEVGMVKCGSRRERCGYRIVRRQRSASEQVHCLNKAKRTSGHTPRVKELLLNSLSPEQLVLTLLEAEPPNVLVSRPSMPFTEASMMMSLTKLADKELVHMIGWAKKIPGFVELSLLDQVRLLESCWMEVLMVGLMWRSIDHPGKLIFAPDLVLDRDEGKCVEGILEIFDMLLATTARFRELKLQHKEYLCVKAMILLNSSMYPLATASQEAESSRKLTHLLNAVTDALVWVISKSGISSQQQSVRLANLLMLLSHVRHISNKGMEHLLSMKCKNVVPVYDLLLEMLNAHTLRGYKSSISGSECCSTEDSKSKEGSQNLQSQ
T1 sequence (P19785 whole entry, looked up): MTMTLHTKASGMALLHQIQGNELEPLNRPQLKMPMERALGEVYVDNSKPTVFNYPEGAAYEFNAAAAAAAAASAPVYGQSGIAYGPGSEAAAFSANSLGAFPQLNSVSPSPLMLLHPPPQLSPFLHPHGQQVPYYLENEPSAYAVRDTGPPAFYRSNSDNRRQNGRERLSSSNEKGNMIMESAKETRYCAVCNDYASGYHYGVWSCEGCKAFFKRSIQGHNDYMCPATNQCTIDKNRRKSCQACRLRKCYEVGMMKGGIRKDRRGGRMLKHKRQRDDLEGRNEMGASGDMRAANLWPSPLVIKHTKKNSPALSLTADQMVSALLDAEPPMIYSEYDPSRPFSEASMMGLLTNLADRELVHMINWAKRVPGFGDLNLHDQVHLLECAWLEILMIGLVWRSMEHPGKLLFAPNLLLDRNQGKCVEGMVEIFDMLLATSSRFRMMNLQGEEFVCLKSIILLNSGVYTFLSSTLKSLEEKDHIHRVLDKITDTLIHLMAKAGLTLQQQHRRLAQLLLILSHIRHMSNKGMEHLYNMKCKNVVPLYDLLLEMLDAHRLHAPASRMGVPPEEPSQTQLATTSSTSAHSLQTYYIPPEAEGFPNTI
In short: (§1)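 Antiuterotrophic test in immature 19-day-old female NMRI mice (n=10), dosed sc on 3 consecutive days with 0.4 µg estrone per animal per day plus compound in olive oil. Uterine dry weight/body weight ×100 was read 24 h after the last dose. Inhibition % = 100 − [(E_S,T − E_V)/(E_S − E_V)]×100.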

[3] = target: T1, Estrogen receptor (Mus musculus); assay: Uterotrophic activity in mice as uterus dry weight (mg)/body weight (g) *100 at 0.2 ug dose; type: functional, tissue-based
In short: (§2)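 Immature 19-day-old female NMRI mice, groups of 10. Compound dose per animal in olive oil (50 µL) sc on 3 consecutive days. Mice were killed 24 h after the last injection. Uteri were Bouin-fixed 20 h, cleaned, washed with alcoholic LiCl, and dried at 100 °C for 24 h. Effect = uterine dry weight (mg)/body weight (g) ×100; mean ± SD.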

Rattus norvegicus [4] = organism: Rattus norvegicus; assay: Partial remission (%) of DMBA-induced mammary carcinoma tumors in rats at 1.8 mg dose; type: functional
In short: (§3)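 DMBA-induced tumors in Sprague-Dawley rats, entered when tumor area exceeded 140 mm². Dose per kg was given sc in olive oil, daily Monday to Thursday with a double dose Friday. Tumors were measured by calipers twice weekly. Tumor number was counted at the start of the test. Complete remission meant the tumor was no longer palpable. Partial remission meant reduction to ≤50% of initial size. New tumor appearance was recorded.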

Rattus norvegicus [5] = organism: Rattus norvegicus; assay: Number of DMBA-induced mammary carcinoma tumors in rats at 1.8 mg dose; type: functional; in short: as §3
Rattus norvegicus [6] = organism: Rattus norvegicus; assay: (§4) Change in DMBA-induced mammary carcinoma tumor area in rats at 1.8 mg dose; type: functional
In short: (§5)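 Female Sprague-Dawley rats got one 20 mg DMBA dose by gavage at 50 days old and were palpated twice weekly from day 30. Rats were randomized once tumor area exceeded 140 mm². Dose (per kg) was given sc in olive oil, once daily Monday to Thursday and doubled on Friday. Tumor area was taken from caliper measurements of two perpendicular axes, twice weekly. Change per animal is given as median % and range.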

[7] = target: T1, Estrogen receptor (Mus musculus); assay: Percentage inhibition of uterotrophic activity at 5 ug dose; type: functional; in short: as §1
[8] = target: T1, Estrogen receptor (Mus musculus); assay: Anti-uterotrophic activity in mice as uterus dry weight (mg)/body weight (g) *100 at 5 ug dose; type: functional, tissue-based
In short: (§6)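 Immature female NMRI mice, 19 days old, groups of 10, given sc injections on 3 consecutive days. Each injection held 0.4 μg estrone plus the indole dose per animal, in olive oil (50 μL). Killed 24 h after the last injection. Uteri were fixed in Bouin solution, washed, and dried 24 h at 100 °C. Read-out was uterine dry weight (mg)/body weight (g) × 100, mean ± SD.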

Rattus norvegicus [9] = organism: Rattus norvegicus; assay: as §4; type: functional; in short: as §5; remark: listed apart in the source
[10] = target: T1, Estrogen receptor (Mus musculus); assay: Uterotrophic activity in mice as uterus dry weight (mg)/body weight (g) *100 at 1 ug dose; type: functional, tissue-based; in short: as §2
[11] = target: T1, Estrogen receptor (Mus musculus); assay: Uterotrophic activity in mice as uterus dry weight (mg)/body weight (g) *100 at 5 ug dose; type: functional, tissue-based; in short: as §2
Rattus norvegicus [12] = organism: Rattus norvegicus; assay: Percent progressive DMBA-induced mammary carcinoma tumors in rats at 1.8 mg dose; type: functional
In short: (§7)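 Female Sprague-Dawley rats, 50 days old, given a single 20 mg DMBA dose in 1 mL olive oil by gavage. Rats were palpated twice weekly from day 30, and those without tumors by day 70 were discarded. Rats were randomized once tumor area exceeded 140 mm². Drug dose was per kg in olive oil (1 mL/kg) sc, single dose Mon–Thu and double dose Fri. Tumor area (caliper, two perpendicular axes) and body weight were measured twice weekly.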

[13] = target: T1, Estrogen receptor (Mus musculus); assay: Anti-uterotrophic activity in mice as uterus dry weight (mg)/body weight (g) *100 at 25 ug dose; type: functional, tissue-based; in short: as §6
Rattus norvegicus [14] = organism: Rattus norvegicus; assay: Change in body weight of DMBA-induced mammary carcinoma tumor bearing rats at 1.8 mg dose; type: functional
In short: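 DMBA-induced tumor-bearing Sprague-Dawley rats (20 mg DMBA by gavage at 50 days old), randomized when tumor area exceeded 140 mm². Dose per kg was given sc in olive oil, single dose daily Monday to Thursday, double dose Friday. Body weight was measured twice weekly. Read-out was % change in body weight.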

Rattus norvegicus [15] = organism: Rattus norvegicus; assay: Change in DMBA-induced mammary carcinoma tumor area in rats at 1.8 mg dose; 47-510; type: functional; in short: as §5
[16] = target: T1, Estrogen receptor (Mus musculus); assay: Anti-uterotrophic activity in mice as uterus dry weight (mg)/body weight (g) *100 at 1 ug dose; type: functional, tissue-based; in short: as §6
Rattus norvegicus [17] = organism: Rattus norvegicus; assay: Formation of new DMBA-induced mammary carcinoma tumors in rats at 1.8 mg dose; type: functional; in short: as §3
[18] = target: T1, Estrogen receptor (Mus musculus); assay: Anti-uterotrophic activity in mice as uterus dry weight (mg)/body weight (g) *100 at 125 ug dose; type: functional, tissue-based; in short: as §6
Rattus norvegicus [19] = organism: Rattus norvegicus; assay: Percent unchanged DMBA-induced mammary carcinoma tumors in rats at 1.8 mg dose; type: functional; in short: as §7
[20] = target: T1, Estrogen receptor (Mus musculus); assay: Percentage inhibition of uterotrophic activity at 1 ug dose; type: functional; in short: as §1
[21] = target: T1, Estrogen receptor (Mus musculus); assay: Uterotrophic activity in mice as uterus dry weight (mg)/body weight (g) *100 at 25 ug dose; type: functional, tissue-based; in short: as §2
[22] = target: T1, Estrogen receptor (Mus musculus); assay: Percentage inhibition of uterotrophic activity at 125 ug dose; type: functional; in short: as §1
[23] = target: T1, Estrogen receptor (Mus musculus); assay: Uterotrophic activity in mice as uterus dry weight (mg)/body weight (g) *100 at 125 ug dose; type: functional, tissue-based; in short: as §2

CCn1c(-c2ccc(O)cc2)c(C)c2cc(O)ccc21
RBA [1]: 9.5

CCn1c(-c2cccc(O)c2)c(C)c2ccc(O)cc21
RBA [1]: 3

CCCc1c(-c2ccc(O)cc2)n(CCC)c2ccc(O)cc12
RBA [1]: 1.7

CCc1c(-c2ccc(O)cc2)n(CC)c2cc(O)ccc12
RBA [1]: 21

CCCn1c(-c2ccc(O)cc2)c(C)c2ccc(O)cc21
RBA [1]: 13

Cc1c(-c2ccc(O)cc2)n(C(C)C)c2ccc(O)cc12
RBA [1]: 3.5

Cc1c(-c2ccc(O)cc2)n(C)c2cc(O)ccc12
RBA [1]: 10

CCc1c(-c2ccc(O)cc2)n(CC)c2ccc(O)cc12
RBA [1]: 23

CCCn1c(-c2ccc(OC(C)=O)cc2)c(C)c2cc(OC(C)=O)ccc21
inhibition [2]: 66%
Uterotrophic effect [3]: 16.7
Partial remission (Rattus norvegicus [4]): 8%
No. of tumors (Rattus norvegicus [5]): 34
Change of tumor area (Rattus norvegicus [6]): 198%
inhibition [7]: 37%
Anti-uterotrophic effect [8]: 40.3
Change of tumor area (Rattus norvegicus [9]): 198%
Uterotrophic effect [10]: 21.7
Uterotrophic effect [11]: 23
Progressed tumors (Rattus norvegicus [12]): 55%
Anti-uterotrophic effect [13]: 29.8
Change of body weight (Rattus norvegicus [14]): 2%
Change of tumor area (Rattus norvegicus [15]): 47%
Anti-uterotrophic effect [16]: 45.2
New tumors (Rattus norvegicus [17]): 27
Anti-uterotrophic effect [18]: 29.3
Static tumors (Rattus norvegicus [19]): 30%
inhibition [20]: 24%
Uterotrophic effect [21]: 28.5
inhibition [22]: 67%

CCn1c(-c2cccc(O)c2)cc2ccc(O)cc21
RBA [1]: 1.7

CC(=O)Oc1ccc(-c2c(C)c3ccc(OC(C)=O)cc3n2C)cc1
inhibition [2]: 23%
Uterotrophic effect [3]: 18.2
inhibition [7]: 7%
Anti-uterotrophic effect [8]: 38.2
Uterotrophic effect [10]: 18.6
Uterotrophic effect [11]: 21.4
Anti-uterotrophic effect [13]: 34.3
Anti-uterotrophic effect [16]: 32.3
Anti-uterotrophic effect [18]: 31.7
inhibition [20]: 31%
Uterotrophic effect [21]: 24.2
inhibition [22]: 33%

CCCn1c(-c2ccc(O)cc2)cc2cc(O)ccc21
RBA [1]: 18

CCn1c(-c2ccc(O)cc2)cc2cc(O)ccc21
RBA [1]: 5.8

CCn1c(-c2ccc(O)cc2)c(C)c2ccc(O)cc21
RBA [1]: 33

CCCn1c(-c2cccc(O)c2)c(C)c2ccc(O)cc21
RBA [1]: 3.5

Cc1c(-c2cccc(O)c2)n(C)c2cc(O)ccc12
RBA [1]: 0.55

CCCn1c(-c2ccc(O)cc2)c(CC)c2ccc(O)cc21
RBA [1]: 19

CCCn1c(-c2ccc(O)cc2)c(C)c2cc(O)ccc21
RBA [1]: 16

Cn1c(-c2ccc(O)cc2)cc2cc(O)ccc21
RBA [1]: 0.8

Oc1ccc(-c2cc3cc(O)ccc3[nH]2)cc1
RBA [1]: 0.01

CCCCn1c(-c2ccc(O)cc2)cc2ccc(O)cc21
RBA [1]: 4.3

CCc1c(-c2ccc(O)cc2)[nH]c2cc(O)ccc12
RBA [1]: 0.13

CCCCn1c(-c2ccc(O)cc2)c(C)c2cc(O)ccc21
RBA [1]: 4.6

CCc1c(-c2ccc(OC(C)=O)cc2)n(CC)c2ccc(OC(C)=O)cc12
Uterotrophic effect [23]: 40.2
Uterotrophic effect [10]: 29.5
Uterotrophic effect [11]: 39.1
Uterotrophic effect [21]: 42.4

Cc1c(-c2ccc(O)cc2)[nH]c2ccc(O)cc12
RBA [1]: 0.06

CCCn1c(-c2ccc(O)cc2)cc2ccc(O)cc21
RBA [1]: 8.5

CCc1c(-c2ccc(O)cc2)n(C)c2cc(O)ccc12
RBA [1]: 5.9

CCn1c(-c2cccc(O)c2)cc2cc(O)ccc21
RBA [1]: 1.7

Cc1c(-c2ccc(O)cc2)n(C(C)C)c2cc(O)ccc12
RBA [1]: 13

Cc1c(-c2cccc(O)c2)n(C)c2ccc(O)cc12
RBA [1]: 0.6

CCn1c(-c2cccc(OC(C)=O)c2)c(C)c2ccc(OC(C)=O)cc21
Uterotrophic effect [23]: 39.1
inhibition [2]: 15%
inhibition [7]: 11%
Anti-uterotrophic effect [8]: 41.7
Uterotrophic effect [10]: 15.2
Uterotrophic effect [11]: 17.2
Anti-uterotrophic effect [13]: 40.6
Anti-uterotrophic effect [16]: 46.9
Anti-uterotrophic effect [18]: 37.4
Uterotrophic effect [21]: 30.2
inhibition [22]: 26%

CCn1c(-c2ccc(O)cc2)cc2ccc(O)cc21
RBA [1]: 16

Cc1c(-c2ccc(O)cc2)n(C)c2ccc(O)cc12
RBA [1]: 4.6

CCn1c(-c2cccc(O)c2)c(C)c2cc(O)ccc21
RBA [1]: 2.2

Cn1c(-c2ccc(O)cc2)cc2ccc(O)cc21
RBA [1]: 3.8

CCCn1c(-c2cccc(O)c2)c(C)c2cc(O)ccc21
RBA [1]: 7.4

CCn1c(-c2ccc(O)cc2)c(C)c2cccc(O)c21
RBA [1]: 0.02

Cc1c(-c2ccc(O)cc2)[nH]c2cc(O)ccc12
RBA [1]: 0.06

CCCCCn1c(-c2ccc(O)cc2)c(C)c2cc(O)ccc21
RBA [1]: 2.3

Oc1ccc(-c2cc3ccc(O)cc3[nH]2)cc1
RBA [1]: 0.01
